Laboratory results: ChEMBL document CHEMBL1149320, “New class of corticotropin-releasing factor (CRF) antagonists: small peptides having high binding affinity for CRF receptor” (J Med Chem, 2004)
Bridge positions count the residues as written; N and C are the ends. Square brackets hold non-standard residues; d marks the D form. Peptide text beside a SMILES is read from it. ξ: configuration not given here. Cha = N[C@@H](CC1CCCCC1)C(=O)O; ξR = N=C(N)NCCCC(N)C(=O)O; Nle = CCCC[C@H](N)C(=O)O

Target: T1, Corticotropin-releasing factor receptor 1 (Homo sapiens, UniProt P34998)
T1 sequence (P34998 whole entry): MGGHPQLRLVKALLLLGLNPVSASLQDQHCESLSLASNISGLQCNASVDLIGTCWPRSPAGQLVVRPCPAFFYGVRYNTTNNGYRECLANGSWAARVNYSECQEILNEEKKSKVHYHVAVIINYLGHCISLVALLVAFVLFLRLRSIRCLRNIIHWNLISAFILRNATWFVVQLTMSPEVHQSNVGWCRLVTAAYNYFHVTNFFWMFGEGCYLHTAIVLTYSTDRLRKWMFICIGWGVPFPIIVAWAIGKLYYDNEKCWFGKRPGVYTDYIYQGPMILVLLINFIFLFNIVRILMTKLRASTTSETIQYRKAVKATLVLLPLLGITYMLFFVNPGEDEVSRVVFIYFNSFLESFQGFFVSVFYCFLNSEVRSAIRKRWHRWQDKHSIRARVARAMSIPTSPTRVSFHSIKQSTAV
Experiment: Binding affinity at human CRF1 receptor (CRFR1) on HeLA cell membranes.
Type: cell-based
Settings: not given
Outline: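 Membranes from HeLa cells transfected with a plasmid encoding human CRFR1, precoupled to WGA scintillation proximity beads. Bead-bound radioactivity counted by scintillation. Ki reported; curves from three determinations, each in duplicate.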

Row | Ki [nM] | Compound
1 | > 1000 | CCCC[C@H](NC(=O)[C@H](CC(C)C)NC(=O)[C@H](CCCCN)NC(=O)[C@H](CCCN=C(N)N)NC(=O)[C@H](CC(=O)O)NC(=O)[C@@H]1CCCCNC(=O)CC[C@H](NC(C)=O)C(=O)N[C@@H](C)C(=O)N[C@@H](Cc2c[nH]cn2)C(=O)N1)C(=O)N[C@@H](CCC(=O)O)C(=O)N[C@H](C(=O)N[C@H](C(N)=O)[C@@H](C)CC)[C@@H](C)CC (Ac-EAHKDRKL[Nle]EII-NH2; lactam 1-4)
2 | > 1000 | CCCC[C@H](NC(=O)[C@H](CC(C)C)NC(=O)[C@H](CCCCN)NC(=O)[C@H](CCCN=C(N)N)NC(=O)[C@H](CC(C)C)NC(=O)[C@@H]1CCCCNC(=O)CC[C@H](NC(C)=O)C(=O)N[C@@H](C)C(=O)N[C@@H](Cc2c[nH]cn2)C(=O)N1)C(=O)N[C@@H](CCC(=O)O)C(=O)N[C@H](C(=O)N[C@H](C(N)=O)[C@@H](C)CC)[C@@H](C)CC (Ac-EAHKLRKL[Nle]EII-NH2; lactam 1-4)
3 | > 1000 | CCCC[C@H](NC(=O)[C@H](CC(C)C)NC(=O)[C@H](CCCCN)NC(=O)[C@H](CCCN=C(N)N)NC(=O)[C@H](CCC(N)=O)NC(=O)[C@@H]1CCCCNC(=O)CC[C@H](NC(C)=O)C(=O)N[C@@H](C)C(=O)N[C@@H](Cc2c[nH]cn2)C(=O)N1)C(=O)N[C@@H](CCC(=O)O)C(=O)N[C@H](C(=O)N[C@H](C(N)=O)[C@@H](C)CC)[C@@H](C)CC (Ac-EAHKQRKL[Nle]EII-NH2; lactam 1-4)
4 | > 1000 | CCCC[C@H](NC(=O)[C@H](CC(C)C)NC(=O)[C@H](CCCCN)NC(=O)[C@H](CCCN=C(N)N)NC(=O)[C@H](CC(N)=O)NC(=O)[C@@H]1CCCCNC(=O)CC[C@H](NC(C)=O)C(=O)N[C@@H](CC(=O)O)C(=O)N[C@@H](Cc2c[nH]cn2)C(=O)N1)C(=O)N[C@@H](CCC(=O)O)C(=O)N[C@H](C(=O)N[C@H](C(N)=O)[C@@H](C)CC)[C@@H](C)CC (Ac-EDHKNRKL[Nle]EII-NH2; lactam 1-4)

Same assay, conditions: hela

Row | Ki [nM] | Compound
5 | > 1000 | CCCC[C@H](NC(=O)[C@H](CC(C)C)NC(=O)[C@H](CCCCN)NC(=O)[C@H](CCCN=C(N)N)NC(=O)[C@H](CC(N)=O)NC(=O)[C@@H]1CCCCNC(=O)CC[C@H](NC(C)=O)C(=O)N[C@H](C)C(=O)N[C@@H](Cc2ccccc2)C(=O)N1)C(=O)N[C@@H](CCC(=O)O)C(=O)N[C@H](C(=O)N[C@H](C(N)=O)[C@@H](C)CC)[C@@H](C)CC
6 | 3.1 | CC[C@H](C)[C@H](NC(=O)[C@@H](NC(=O)[C@H](CC(=O)O)NC(=O)[C@H](CC1CCCCC1)NC(=O)[C@H](CC(C)C)NC(=O)[C@H](CCCCN)NC(=O)[C@H](CCCNC(=N)N)NC(=O)[C@H](CC(C)C)NC(=O)[C@@H]1CCCCNC(=O)CC[C@H](NC(C)=O)C(=O)N[C@H](C)C(=O)N[C@@H](CCC(=O)O)C(=O)N1)[C@@H](C)CC)C(N)=O
7 | 5.5 | CC[C@H](C)[C@H](NC(=O)[C@@H](NC(=O)[C@H](CC(=O)O)NC(=O)[C@H](CC1CCCCC1)NC(=O)[C@H](CC(C)C)NC(=O)[C@H](CCCCN)NC(=O)[C@H](CCCNC(=N)N)NC(=O)[C@H](CC(N)=O)NC(=O)[C@@H]1CCCCNC(=O)CC[C@H](NC(C)=O)C(=O)N[C@@H](C)C(=O)N[C@@H](CCC(=O)O)C(=O)N1)[C@@H](C)CC)C(N)=O (Ac-EAEKNRKL[Cha]DII-NH2; lactam 1-4)
8 | 44.8 | CCCC[C@H](NC(=O)[C@H](CC(C)C)NC(=O)[C@H](CCCCN)NC(=O)C(CCCN=C(N)N)NC(=O)[C@H](CC(N)=O)NC(=O)[C@@H]1CCCCNC(=O)CC[C@H](NC(C)=O)C(=O)N[C@@H](C)C(=O)N[C@@H](CCCCN)C(=O)N1)C(=O)N[C@@H](CCC(=O)O)C(=O)N[C@H](C(=O)N[C@H](C(N)=O)[C@@H](C)CC)[C@@H](C)CC (some centres undefined) (Ac-EAKKN[ξR]KL[Nle]EII-NH2; lactam 1-4)

Row | Compound | Ki [nM]
9 | CCCC[C@H](NC(=O)[C@H](CC(C)C)NC(=O)[C@H](CCCCN)NC(=O)[C@H](CCCNC(=N)N)NC(=O)[C@H](CC(C)C)NC(=O)[C@@H]1CCCCNC(=O)CC[C@H](NC(C)=O)C(=O)N[C@@H](C)C(=O)N[C@@H](CC(C)C)C(=O)N1)C(=O)N[C@@H](CCC(=O)O)C(=O)N[C@H](C(=O)N[C@H](C(N)=O)[C@@H](C)CC)[C@@H](C)CC (Ac-EALKLRKL[Nle]EII-NH2; lactam 1-4) | 48.9
